In ChEMBL document CHEMBL3352626, “Synthesis and biological evaluation of novel oxindole-based RTK inhibitors as anti-cancer agents” (Bioorg Med Chem, 2014):
pIC50: −log10 of the molar value. The source made the active and inactive calls. The calls are words filed in the database; no cut-off is given here.

Experiments:
NCI-H1975 = test: Antiproliferative activity against human NCI-H1975 cells at 10 uM after 72 hrs by MTS assay; type: functional
How it was run: (§1)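 Single-concentration screen. Cells at 4 × 10^4 cells/ml, seeded and incubated overnight, then given 10 µM compound in DMSO for 72 h (37 °C, 5% CO2), with DMSO-only controls. MTS added for 4 h and A490 read. Percent inhibition = (1 − OD490 treated/OD490 control) × 100, from triplicate experiments.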

A549 [1] = test: Antiproliferative activity against human A549 cells at 10 uM after 72 hrs by MTS assay; type: functional
U-251 = test: Antiproliferative activity against human U251 cells at 10 uM after 72 hrs by MTS assay; type: functional; how it was run: as §1
[2] = Antiproliferative activity against human SGC7901 cells at 10 uM after 72 hrs by MTS assay; type: functional, SGC-7901
[3] = Antiproliferative activity against human Bel7402 cells at 10 uM after 72 hrs by MTS assay; type: functional, Bel-7402
[4] = Antiproliferative activity against human HCC827 cells at 10 uM after 72 hrs by MTS assay; type: functional
[5] = Antiproliferative activity against human H460 cells at 10 uM after 72 hrs by MTS assay; type: functional, NCI-H460
[6] = Antiproliferative activity against human PM8910 cells at 10 uM after 72 hrs by MTS assay; type: functional
[7] = Antiproliferative activity against human SKBR3 cells at 10 uM after 72 hrs by MTS assay; type: functional, SK-BR-3; how it was run: as §1
[8] = Antiproliferative activity against human PM8910 cells after 72 hrs by MTS assay; type: functional, cell-based; conditions: PM8910, 72 h
How it was run: (§2)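 Cells at 4 × 10^4 cells/ml, seeded and left overnight, then exposed in triplicate to 30, 10, 3, 1, 0.3 and 0.1 µM compound in DMSO for 72 h at 37 °C under 5% CO2. MTS dye added for 4 h and absorbance read at 490 nm. Inhibition = (1 − OD treated/OD DMSO control) × 100. IC50 derived from the dilution series.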

[9] = Antiproliferative activity against human HCC827 cells after 72 hrs by MTS assay; type: functional, cell-based; conditions: HCC827, 72 h; how it was run: as §2
[10] = Antiproliferative activity against human SGC7901 cells after 72 hrs by MTS assay; type: functional, cell-based; conditions: SGC-7901, 72 h; how it was run: as §2
[11] = Antiproliferative activity against human Bel7402 cells after 72 hrs by MTS assay; type: functional, cell-based; conditions: Bel-7402, 72 h; how it was run: as §2
A549 [12] = test: Antiproliferative activity against human A549 cells after 72 hrs by MTS assay; type: functional, cell-based; conditions: A549, 72 h; how it was run: as §2
[13] = Antiproliferative activity against human H460 cells after 72 hrs by MTS assay; type: functional, cell-based; conditions: NCI-H460, 72 h; how it was run: as §2
[14] = Antiproliferative activity against rat NRK-52E cells after 72 hrs by MTS assay; type: cell-based
[15] = target: T1, Mast/stem cell growth factor receptor Kit (Homo sapiens, UniProt P10721); test: Inhibition of recombinant c-Kit (unknown origin) at 10 uM after 1 hr by microfluidic assay
T1 sequence (P10721 whole entry): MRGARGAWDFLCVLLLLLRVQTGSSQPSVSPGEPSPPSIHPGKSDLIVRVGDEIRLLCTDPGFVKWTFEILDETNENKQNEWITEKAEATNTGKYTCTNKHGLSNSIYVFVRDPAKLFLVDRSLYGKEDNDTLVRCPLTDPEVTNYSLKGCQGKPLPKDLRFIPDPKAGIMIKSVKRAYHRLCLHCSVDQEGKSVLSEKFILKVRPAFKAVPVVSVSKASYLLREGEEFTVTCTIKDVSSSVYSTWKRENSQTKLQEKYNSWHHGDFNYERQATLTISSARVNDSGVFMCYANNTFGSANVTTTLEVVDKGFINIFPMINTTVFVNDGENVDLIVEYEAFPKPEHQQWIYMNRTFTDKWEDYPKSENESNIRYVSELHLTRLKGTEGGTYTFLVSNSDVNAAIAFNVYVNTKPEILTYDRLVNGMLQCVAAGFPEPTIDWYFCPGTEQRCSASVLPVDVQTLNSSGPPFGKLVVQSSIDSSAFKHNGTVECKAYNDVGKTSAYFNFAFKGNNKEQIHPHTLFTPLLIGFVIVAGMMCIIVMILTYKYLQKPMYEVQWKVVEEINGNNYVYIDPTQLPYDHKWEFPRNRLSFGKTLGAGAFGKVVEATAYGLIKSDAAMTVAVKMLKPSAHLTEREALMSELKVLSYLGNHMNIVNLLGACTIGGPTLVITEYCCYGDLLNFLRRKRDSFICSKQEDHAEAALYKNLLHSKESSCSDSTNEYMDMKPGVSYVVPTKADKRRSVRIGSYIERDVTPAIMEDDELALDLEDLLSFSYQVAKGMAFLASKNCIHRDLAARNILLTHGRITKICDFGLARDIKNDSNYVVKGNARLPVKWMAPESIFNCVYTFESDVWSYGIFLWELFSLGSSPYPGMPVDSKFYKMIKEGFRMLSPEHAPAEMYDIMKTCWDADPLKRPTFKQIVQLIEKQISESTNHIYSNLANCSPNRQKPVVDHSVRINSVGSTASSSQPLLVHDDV
How it was run: (§3)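 Caliper microfluidic mobility-shift assay using recombinant kinases from Carna. Enzyme, substrate, ATP (at Km) and compound reacted for 1 h, then stopped with EDTA. Substrate-to-phosphoproduct conversion read on EZ Reader II. Percent inhibition calculated relative to no-enzyme blanks and full-reaction wells, each containing 2.5% DMSO.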

[16] = target: Platelet-derived growth factor receptor beta (Homo sapiens) (UniProt P09619); test: Inhibition of recombinant PDGFRb (unknown origin) at 10 uM after 1 hr by microfluidic assay; how it was run: as §3
Platelet-derived growth factor receptor beta (Homo sapiens), sequence (P09619 whole entry): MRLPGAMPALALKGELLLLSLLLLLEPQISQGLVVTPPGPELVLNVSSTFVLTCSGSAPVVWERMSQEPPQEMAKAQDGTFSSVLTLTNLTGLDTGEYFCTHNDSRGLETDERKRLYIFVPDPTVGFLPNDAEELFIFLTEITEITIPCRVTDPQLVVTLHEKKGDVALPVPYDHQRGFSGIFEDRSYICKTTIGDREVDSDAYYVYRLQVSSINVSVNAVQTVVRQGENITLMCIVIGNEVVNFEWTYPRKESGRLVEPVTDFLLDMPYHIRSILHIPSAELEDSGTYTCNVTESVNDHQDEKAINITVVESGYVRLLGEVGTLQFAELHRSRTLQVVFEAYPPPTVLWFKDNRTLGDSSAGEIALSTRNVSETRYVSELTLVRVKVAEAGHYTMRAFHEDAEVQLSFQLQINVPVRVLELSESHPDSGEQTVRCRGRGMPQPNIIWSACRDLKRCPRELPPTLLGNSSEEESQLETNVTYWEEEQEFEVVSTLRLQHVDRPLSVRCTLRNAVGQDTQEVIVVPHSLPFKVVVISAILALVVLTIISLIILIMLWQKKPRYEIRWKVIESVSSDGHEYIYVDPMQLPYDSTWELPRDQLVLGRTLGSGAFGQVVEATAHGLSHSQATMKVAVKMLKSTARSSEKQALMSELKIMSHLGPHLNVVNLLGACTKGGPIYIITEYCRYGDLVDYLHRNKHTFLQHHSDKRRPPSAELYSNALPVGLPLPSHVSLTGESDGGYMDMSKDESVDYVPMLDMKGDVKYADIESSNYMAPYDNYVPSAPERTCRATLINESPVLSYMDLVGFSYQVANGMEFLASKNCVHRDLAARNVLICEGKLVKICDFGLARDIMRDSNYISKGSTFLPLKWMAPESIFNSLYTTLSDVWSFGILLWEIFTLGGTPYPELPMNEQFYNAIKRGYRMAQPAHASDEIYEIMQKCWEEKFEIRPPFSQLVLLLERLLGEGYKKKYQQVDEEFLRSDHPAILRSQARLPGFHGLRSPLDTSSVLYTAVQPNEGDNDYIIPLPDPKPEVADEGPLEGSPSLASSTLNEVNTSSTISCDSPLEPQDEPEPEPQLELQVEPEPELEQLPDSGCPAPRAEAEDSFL

[17] = target: Vascular endothelial growth factor receptor 2 (Homo sapiens) (UniProt P35968); test: Inhibition of recombinant KDR (unknown origin) at 10 uM after 1 hr by microfluidic assay; how it was run: as §3
Vascular endothelial growth factor receptor 2 (Homo sapiens), sequence (P35968 whole entry): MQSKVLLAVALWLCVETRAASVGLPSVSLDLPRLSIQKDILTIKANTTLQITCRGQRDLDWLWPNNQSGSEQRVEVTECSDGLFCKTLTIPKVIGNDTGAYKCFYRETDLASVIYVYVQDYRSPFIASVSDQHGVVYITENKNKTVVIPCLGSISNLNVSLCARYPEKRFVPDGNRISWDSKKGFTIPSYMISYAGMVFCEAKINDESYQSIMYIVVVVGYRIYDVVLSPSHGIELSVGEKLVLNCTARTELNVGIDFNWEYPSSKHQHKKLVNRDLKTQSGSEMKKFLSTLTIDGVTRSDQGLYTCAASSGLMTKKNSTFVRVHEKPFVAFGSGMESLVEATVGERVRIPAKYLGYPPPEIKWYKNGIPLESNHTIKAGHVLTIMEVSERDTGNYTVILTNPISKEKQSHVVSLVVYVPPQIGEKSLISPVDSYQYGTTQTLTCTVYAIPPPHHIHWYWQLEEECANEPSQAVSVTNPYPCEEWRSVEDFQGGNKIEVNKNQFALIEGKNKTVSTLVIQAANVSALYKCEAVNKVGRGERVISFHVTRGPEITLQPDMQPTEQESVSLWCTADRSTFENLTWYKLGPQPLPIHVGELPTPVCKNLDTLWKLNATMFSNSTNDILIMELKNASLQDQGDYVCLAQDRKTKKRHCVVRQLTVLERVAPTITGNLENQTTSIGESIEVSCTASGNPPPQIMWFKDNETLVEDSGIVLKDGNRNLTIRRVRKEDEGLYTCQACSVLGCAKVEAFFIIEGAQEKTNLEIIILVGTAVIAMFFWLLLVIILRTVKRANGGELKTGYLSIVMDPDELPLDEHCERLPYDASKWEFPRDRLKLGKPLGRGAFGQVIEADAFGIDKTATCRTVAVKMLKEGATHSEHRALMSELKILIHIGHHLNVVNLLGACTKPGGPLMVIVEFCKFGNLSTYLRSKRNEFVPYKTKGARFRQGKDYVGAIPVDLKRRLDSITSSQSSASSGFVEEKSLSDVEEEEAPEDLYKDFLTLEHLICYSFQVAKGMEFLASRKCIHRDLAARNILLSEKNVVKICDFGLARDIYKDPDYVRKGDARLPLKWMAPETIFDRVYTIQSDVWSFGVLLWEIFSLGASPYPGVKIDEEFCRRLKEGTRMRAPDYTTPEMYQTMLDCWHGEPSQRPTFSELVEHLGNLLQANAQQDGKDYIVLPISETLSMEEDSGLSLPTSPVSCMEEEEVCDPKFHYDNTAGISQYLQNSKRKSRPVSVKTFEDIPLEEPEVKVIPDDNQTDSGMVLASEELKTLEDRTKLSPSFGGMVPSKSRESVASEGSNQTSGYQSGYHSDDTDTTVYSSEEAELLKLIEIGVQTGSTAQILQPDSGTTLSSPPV

Aurora kinase B [18] = target: T2, Aurora kinase B (Homo sapiens, UniProt Q96GD4); test: Inhibition of recombinant Aur B (unknown origin) at 10 uM after 1 hr by microfluidic assay; how it was run: as §3
T2 sequence (Q96GD4 whole entry): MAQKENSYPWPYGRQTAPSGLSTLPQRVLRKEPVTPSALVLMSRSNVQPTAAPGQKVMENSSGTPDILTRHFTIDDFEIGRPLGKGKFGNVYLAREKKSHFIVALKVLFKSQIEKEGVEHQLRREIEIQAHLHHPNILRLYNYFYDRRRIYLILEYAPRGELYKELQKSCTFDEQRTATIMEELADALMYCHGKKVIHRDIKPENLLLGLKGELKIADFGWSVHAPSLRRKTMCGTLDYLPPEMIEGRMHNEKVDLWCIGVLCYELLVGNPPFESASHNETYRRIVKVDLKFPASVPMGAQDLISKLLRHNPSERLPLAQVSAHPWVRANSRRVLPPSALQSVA

[19] = target: T3, Serine/threonine-protein kinase Sgk1 (Homo sapiens) (UniProt O00141); test: Inhibition of recombinant SGK1 (unknown origin) at 10 uM after 1 hr by microfluidic assay; how it was run: as §3
T3 sequence (whole entry): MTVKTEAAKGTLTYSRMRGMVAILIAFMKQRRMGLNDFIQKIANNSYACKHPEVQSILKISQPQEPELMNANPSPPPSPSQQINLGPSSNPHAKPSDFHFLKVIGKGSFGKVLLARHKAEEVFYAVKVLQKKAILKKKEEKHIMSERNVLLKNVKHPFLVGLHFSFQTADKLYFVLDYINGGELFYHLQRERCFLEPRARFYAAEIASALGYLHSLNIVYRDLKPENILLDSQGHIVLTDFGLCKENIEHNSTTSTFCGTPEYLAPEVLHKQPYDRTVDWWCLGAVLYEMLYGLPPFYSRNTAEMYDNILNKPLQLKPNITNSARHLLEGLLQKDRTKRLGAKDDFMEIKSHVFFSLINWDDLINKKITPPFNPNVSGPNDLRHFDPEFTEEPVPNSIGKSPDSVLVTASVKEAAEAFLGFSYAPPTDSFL

[20] = target: Epidermal growth factor receptor (Homo sapiens) (UniProt P00533); test: Inhibition of recombinant EGFR (unknown origin) at 10 uM after 1 hr by microfluidic assay; how it was run: as §3
Epidermal growth factor receptor (Homo sapiens), sequence (P00533 whole entry): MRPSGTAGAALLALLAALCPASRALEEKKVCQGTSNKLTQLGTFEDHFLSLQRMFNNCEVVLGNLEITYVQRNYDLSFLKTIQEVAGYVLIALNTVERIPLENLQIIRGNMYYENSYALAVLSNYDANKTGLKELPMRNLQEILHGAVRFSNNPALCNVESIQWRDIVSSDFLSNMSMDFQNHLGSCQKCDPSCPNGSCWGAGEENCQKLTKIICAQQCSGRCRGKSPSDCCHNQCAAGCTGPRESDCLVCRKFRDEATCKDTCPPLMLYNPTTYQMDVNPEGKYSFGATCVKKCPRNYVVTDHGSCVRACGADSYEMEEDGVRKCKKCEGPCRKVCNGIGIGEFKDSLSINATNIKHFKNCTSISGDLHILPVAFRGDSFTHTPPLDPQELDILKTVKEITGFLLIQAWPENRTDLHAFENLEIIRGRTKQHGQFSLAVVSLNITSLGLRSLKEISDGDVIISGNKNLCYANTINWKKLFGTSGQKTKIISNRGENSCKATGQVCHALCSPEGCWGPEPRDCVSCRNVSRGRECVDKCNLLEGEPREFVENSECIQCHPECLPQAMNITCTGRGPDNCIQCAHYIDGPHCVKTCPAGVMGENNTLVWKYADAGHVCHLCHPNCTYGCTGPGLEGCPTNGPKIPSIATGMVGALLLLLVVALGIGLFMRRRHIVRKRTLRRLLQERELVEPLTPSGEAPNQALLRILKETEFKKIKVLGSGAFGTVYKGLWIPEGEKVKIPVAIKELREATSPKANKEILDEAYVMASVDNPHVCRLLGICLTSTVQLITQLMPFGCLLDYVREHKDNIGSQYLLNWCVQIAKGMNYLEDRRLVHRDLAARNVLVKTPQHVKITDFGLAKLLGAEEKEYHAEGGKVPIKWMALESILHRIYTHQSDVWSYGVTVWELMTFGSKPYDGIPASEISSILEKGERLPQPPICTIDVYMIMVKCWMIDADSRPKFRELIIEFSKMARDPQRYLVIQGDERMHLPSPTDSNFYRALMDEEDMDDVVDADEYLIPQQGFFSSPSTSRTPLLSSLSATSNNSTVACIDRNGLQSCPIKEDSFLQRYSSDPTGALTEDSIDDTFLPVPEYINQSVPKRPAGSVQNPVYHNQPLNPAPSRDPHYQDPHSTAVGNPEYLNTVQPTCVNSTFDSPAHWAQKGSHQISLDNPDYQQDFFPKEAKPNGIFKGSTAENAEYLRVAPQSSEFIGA

[21] = target: T1, Mast/stem cell growth factor receptor Kit; test: Inhibition of recombinant c-Kit (unknown origin) at 1 uM after 1 hr by microfluidic assay; how it was run: as §3
[22] = target: Platelet-derived growth factor receptor beta (Homo sapiens) (UniProt P09619); test: Inhibition of recombinant PDGFRb (unknown origin) at 1 uM after 1 hr by microfluidic assay; how it was run: as §3
[23] = target: Vascular endothelial growth factor receptor 2 (Homo sapiens) (UniProt P35968); test: Inhibition of recombinant KDR (unknown origin) at 1 uM after 1 hr by microfluidic assay; how it was run: as §3
Aurora kinase B [24] = target: T2, Aurora kinase B; test: Inhibition of recombinant Aur B (unknown origin) at 1 uM after 1 hr by microfluidic assay; how it was run: as §3
[25] = target: T3, Serine/threonine-protein kinase Sgk1 (Homo sapiens); test: Inhibition of recombinant SGK1 (unknown origin) at 1 uM after 1 hr by microfluidic assay; how it was run: as §3
[26] = target: Epidermal growth factor receptor (Homo sapiens) (UniProt P00533); test: Inhibition of recombinant EGFR (unknown origin) at 1 uM after 1 hr by microfluidic assay; how it was run: as §3
[27] = target: T1, Mast/stem cell growth factor receptor Kit; test: Inhibition of recombinant c-Kit (unknown origin) at 0.1 uM after 1 hr by microfluidic assay; how it was run: as §3
[28] = target: Platelet-derived growth factor receptor beta (Homo sapiens) (UniProt P09619); test: Inhibition of recombinant PDGFRb (unknown origin) at 0.1 uM after 1 hr by microfluidic assay; how it was run: as §3
[29] = target: Vascular endothelial growth factor receptor 2 (Homo sapiens) (UniProt P35968); test: Inhibition of recombinant KDR (unknown origin) at 0.1 uM after 1 hr by microfluidic assay; how it was run: as §3
Aurora kinase B [30] = target: T2, Aurora kinase B; test: Inhibition of recombinant Aur B (unknown origin) at 0.1 uM after 1 hr by microfluidic assay; how it was run: as §3
[31] = target: T3, Serine/threonine-protein kinase Sgk1 (Homo sapiens); test: Inhibition of recombinant SGK1 (unknown origin) at 0.1 uM after 1 hr by microfluidic assay; how it was run: as §3
[32] = target: Epidermal growth factor receptor (Homo sapiens) (UniProt P00533); test: Inhibition of recombinant EGFR (unknown origin) at 0.1 uM after 1 hr by microfluidic assay; how it was run: as §3
[33] = target: T1, Mast/stem cell growth factor receptor Kit; test: Inhibition of recombinant c-Kit (unknown origin) after 1 hr by microfluidic assay; how it was run: as §3
Aurora kinase B [34] = target: T2, Aurora kinase B; test: Inhibition of recombinant Aur B (unknown origin) after 1 hr by microfluidic assay; how it was run: as §3
A549 [35] = test: Cell cycle arrest at G1 phase in human A549 cells at 3 to 6 uM after 24 hrs by flow cytometry; type: functional, cell-based
How it was run: (§4)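 Cells seeded in 60 mm plates, treated for 24 h, washed twice in PBS and fixed in ice-cold 75% ethanol. Stained overnight at 4 °C with PI ([…]) containing RNase 180 U/ml, 0.15% Triton X-100 and polyethylene glycol in 4 mmol/l citrate, pH 7.8. DNA content measured by FACScan flow cytometry against a DMSO group. Mean ± SEM of three independent experiments.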

A549 [36] = test: Cell cycle arrest in human A549 cells assessed as reduction of cells in S phase at 3 to 6 uM after 24 hrs by flow cytometry; type: functional, cell-based; how it was run: as §4
[37] = Cell cycle arrest at G1 phase in human PM8910 cells at 3 to 6 uM after 24 hrs by flow cytometry; type: functional, cell-based; how it was run: as §4
[38] = Cell cycle arrest in human PM8910 cells assessed as reduction of cells in S phase at 3 to 6 uM after 24 hrs by flow cytometry; type: functional, cell-based; how it was run: as §4
[39] = Cell cycle arrest at G1 phase in human SGC7901 cells at 3 to 6 uM after 24 hrs by flow cytometry; type: functional, cell-based; conditions: SGC-7901; how it was run: as §4
[40] = Cell cycle arrest in human SGC7901 cells assessed as reduction of cells in S phase at 3 to 6 uM after 24 hrs by flow cytometry; type: functional, cell-based; conditions: SGC-7901; how it was run: as §4

## O=C1Nc2ccccc2/C1=C/c1ccc(N2CCN(C(=O)CCCl)CC2)cc1
NCI-H1975
  Activity: 67.22%
A549 [1]
  Activity: 54.9%
U-251
  Activity: 20.43%
[2]
  Activity: 60.98%
[3]
  Activity: 49.21%
[4]
  Activity: 56.47%
[5]
  Activity: 66.63%
[6]
  Activity: 59.46%
[7]
  Activity: 26.45%
[8]
  pIC50: 5.56
[9]
  pIC50: 4.90
[10]
  pIC50: 5.55
[11]
  pIC50: 5.47
A549 [12]
  pIC50: 5.52
[13]
  pIC50: 4.70
[14]
  pIC50: < 4.52
[15]
  inhibition: 57.6%
[16]
  inhibition: 76%
[17]
  inhibition: 62.6%
Aurora kinase B [18]
  inhibition: 88.3%
[19]
  inhibition: 42.4%
[20]
  inhibition: 24.3%
[21]
  inhibition: 56.4%
[22]
  inhibition: 46.7%
[23]
  inhibition: 14.7%
Aurora kinase B [24]
  inhibition: 53.5%
[25]
  inhibition: 11.8%
[26]
  inhibition: 20%
[27]
  inhibition: 31.9%
[28]
  inhibition: 13.6%
[29]
  inhibition: 6%
Aurora kinase B [30]
  inhibition: 14.4%
[31]
  inhibition: 3.56%
[32]
  inhibition: 19.1%
[33]
  pIC50: 7.15
Aurora kinase B [34]
  pIC50: 6.23
A549 [35]
  Activity: Active
A549 [36]
  Activity: Active
[37]
  Activity: Active
[38]
  Activity: Active
[39]
  Activity: Active
[40]
  Activity: Active
